Laboratory results published in ChEMBL document CHEMBL3352714, “Synthesis, in Vitro Covalent Binding Evaluation, and Metabolism of (14)C-Labeled Inhibitors of 11β-HSD1” (ACS Med Chem Lett, 2014).

Experiments:
Liver microsome [1] = assay: Oxidative metabolism in human liver microsomes assessed as protein covalent binding measured per mg protein at 10 uM after 1 hr in presence of NADPH
Liver microsome [2] = assay: Oxidative metabolism in human liver microsomes assessed as protein covalent binding measured per mg protein at 10 uM after 1 hr in presence of NADPH
[3] = Drug metabolism in human hepatocytes assessed as total turnover after 2 hrs by LC-MS/MS-radiometric analysis; assay type: ADME, cell-based, Hepatocyte; settings: read-out: Drug metabolism
Outline: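 14C-labeled compound incubated with human hepatocytes. Parent and radiolabeled metabolites were analyzed by tandem LC–MS/MS with radiometric detection and expressed as % of administered dose.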

[4] = Cmax in cynomolgus monkey at 2 mg/kg, po; assay type: ADME, organism-based, Macaca fascicularis; design: dose 2 mg/kg, route oral; settings: in vivo
Outline: (§1)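 Oral dose 2.0 mg/kg. Rat and dog received a solution in 15% HPβCD in Ora-Plus. Cynomolgus monkey received a suspension in 1% Tween 80 and 1% methylcellulose (4000 cps) in deionized water. Values are averages of three animals; iv reference dose was 0.5 mg/kg.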

[5] = Clearance in cynomolgus monkey at 0.5 mg/kg, iv; assay type: ADME, organism-based, Macaca fascicularis; design: dose 0.5 mg/kg, route intravenous; settings: in vivo
Outline: (§2)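 Intravenous dose 0.5 mg/kg, formulated in 10% N,N-dimethylacetamide, 10% ethanol, 40% propylene glycol and 40% water. Values are averages of three animals per species.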

[6] = Volume of distribution at steady state in rat at 0.5 mg/kg, iv; assay type: ADME, organism-based; design: dose 0.5 mg/kg, route intravenous; settings: in vivo, read-out: Vdss; outline: as §2
[7] = Half life in dog at 0.5 mg/kg, iv; assay type: ADME, organism-based, Canis lupus familiaris; design: dose 0.5 mg/kg, route intravenous; settings: in vivo; outline: as §2
Cynomolgus monkey = settings: Macaca fascicularis; at 10 mg/kg
[8] = Half life in rat at 0.5 mg/kg, iv; assay type: ADME, organism-based; design: dose 0.5 mg/kg, route intravenous; settings: in vivo; outline: as §2
[9] = Clearance in dog at 0.5 mg/kg, iv; assay type: ADME, organism-based, Canis lupus familiaris; design: dose 0.5 mg/kg, route intravenous; settings: in vivo; outline: as §2
[10] = Oral bioavailability in dog at 2 mg/kg; assay type: ADME, organism-based, Canis lupus familiaris; settings: in vivo; outline: as §1
[11] = Volume of distribution at steady state in dog at 0.5 mg/kg, iv; assay type: ADME, organism-based, Canis lupus familiaris; design: dose 0.5 mg/kg, route intravenous; settings: in vivo, read-out: Vdss; outline: as §2
[12] = Cmax in rat at 2 mg/kg, po; assay type: ADME, organism-based; design: dose 2 mg/kg, route oral; settings: in vivo; outline: as §1
[13] = Half life in cynomolgus monkey at 0.5 mg/kg, iv; assay type: ADME, organism-based, Macaca fascicularis; design: dose 0.5 mg/kg, route intravenous; settings: in vivo; outline: as §2
[14] = Oral bioavailability in rat at 2 mg/kg; assay type: ADME, organism-based; settings: in vivo; outline: as §1
[15] = Oral bioavailability in cynomolgus monkey at 2 mg/kg; assay type: ADME, organism-based, Macaca fascicularis; settings: in vivo; outline: as §1
[16] = Clearance in rat at 0.5 mg/kg, iv; assay type: ADME, organism-based; design: dose 0.5 mg/kg, route intravenous; settings: in vivo; outline: as §2
[17] = Volume of distribution at steady state in cynomolgus monkey at 0.5 mg/kg, iv; assay type: ADME, organism-based, Macaca fascicularis; design: dose 0.5 mg/kg, route intravenous; settings: in vivo, read-out: Vdss; outline: as §2
[18] = Cmax in dog at 2 mg/kg, po; assay type: ADME, organism-based, Canis lupus familiaris; design: dose 2 mg/kg, route oral; settings: in vivo; outline: as §1

SMILES: c1ccc2ccccc2c1
- PB (Liver microsome [1]): 420 pmol

SMILES: C[C@@H]1CN(CC2(C(N)=O)CC2)[14CH2][14CH2]N1S(=O)(=O)c1ccc([C@](C)(O)C(F)(F)F)cc1
- PB (Liver microsome [2]): 70 pmol
- PB (Liver microsome [1]): 70 pmol

SMILES: C[C@](O)(c1ccc(S(=O)(=O)c2ccc([14C]#N)cc2Cl)cc1)C(F)(F)F
- PB (Liver microsome [2]): 370 pmol
- metabolised at 2 h [3]: 9.8%
- PB (Liver microsome [1]): 370 pmol

SMILES: C[C@](O)(c1ccc(C(=O)N(C2CC2)[C@H]2CC[C@](CO[14C](N)=O)(c3ccc(F)cc3)CC2)cc1)C(F)(F)F
- PB (Liver microsome [2]): 15 pmol
- PB (Liver microsome [1]): 15 pmol

SMILES: C[C@](O)(c1ccc(C(=O)N(C2CC2)[C@H]2CC[C@](COC(N)=O)(c3ccc(F)cc3)CC2)cc1)C(F)(F)F (mixture of isomers)
- Cmax [4]: 211 ng/mL
- clearance [5]: 0.483 mL/min/kg
- Vd [6]: 2.3 L/kg
- half-life [7]: 78 h
- inhibition (Cynomolgus monkey): Dose-dependent effect
- half-life [8]: 43 h
- clearance [9]: 0.2 mL/min/kg
- bioavailability [10]: 88%
- Vd [11]: 1.2 L/kg
- Cmax [12]: 1130 ng/mL
- half-life [13]: 27 h
- bioavailability [14]: 72%
- bioavailability [15]: 38%
- clearance [16]: 0.683 mL/min/kg
- Vd [17]: 1 L/kg
- Cmax [18]: 1840 ng/mL
